Experimental data taken from publication PMC2805915 (Nature medicine, 2009).

What was measured:
[1] = tested on: primary human DLBCL cells; assay: Primary cells treatment, viability; type: cell-based; settings: 2.5 μM; 48 h; versus vehicle-treated controls
In short: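 Lymph node biopsies disrupted physically and separated by density gradient; cells kept in 80% RPMI/20% human serum with antibiotics, L-glutamine and HEPES. Exposed in triplicate to 2.5 μM test compound or water for 48 h. Viability read by ATP luminescence and dye exclusion, expressed as percent of vehicle control.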

[2] = tested on: Bcl6; assay: Bcl6 immunoblot in DLBCL cells; type: cell-based, human
In short: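 Farage, OCI-Ly7 and SU-DHL4 cells exposed 24 h to 0.1, 0.25, 0.5 or 1 μM test compound; OCI-Ly7 also given 0.5 μM for 4, 6, 12, 18, 24 and 48 h. Compound added from concentrated stock to 10% serum medium. Lysates immunoblotted for Bcl6 with N-terminal (N3) and C-terminal (C19) antibodies, actin as loading control.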

[3] = tested on: Bcl6; assay: Protein decay determination; type: cell-based, human; settings: OCI-Ly7; 0.5 µM PU-H71 after Cycloheximide 5 μM
In short: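 OCI-Ly7 cells, control or test-compound treated, incubated with 5 μM cycloheximide over a time course. Bcl6 and actin immunoblotted at each point; Bcl6/actin ratio quantified by densitometry with untreated cells set at 100% and plotted against time.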

[4] = tested on: Toledo xenografts; assay: Mice xenotransplant study, Toledo; type: in vivo, SCID mice; settings: Bcl6-independent; similar dose (75 mg per kg per day)
[5] = Pharmacokinetic; type: in vivo; settings: Farage xenograft mice, 75 mg per kg i.p.
In short: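 Mice bearing 1 cm3 Farage xenografts received a single 75 mg/kg i.p. dose of test compound; killed at 6, 12 and 24 h alongside controls. Serum, tumor and normal tissues assayed for compound concentration by HPLC-MS.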

[6] = tested on: Bcl6-dependent DLBCL cell lines; assay: Growth inhibition determination; type: cell-based, human; settings: read-out: GI50 (concentration that inhibited the growth of the cell lines by 50% compared to control); 48 h; group of seven Bcl6-dependent DLBCL cell lines
In short: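 Cells seeded so untreated controls stayed in exponential growth through the 48 h exposure, then treated with 0.1–10 μM test compound or water vehicle in 10% serum medium. Viability read by resazurin reduction fluorescence (560Ex/590Em), with viable cells calculated from a standard curve and 6 replicates per condition, and verified by sulforhodamine B or ATP luminescence. Values normalized to controls. Experiments in triplicate. GI50 taken from dose-effect curves and reported as mean with 95% CI.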

[7] = tested on: SU-DHL6 xenograft; assay: Mice xenotransplant study, SU-DHL6; type: in vivo, SCID mice; settings: 75 mg per kg per day; 20 days
In short: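 Additional cohort of SCID mice with s.c. OCI-Ly7 or SU-DHL6 xenografts held until mean tumor volume reached 500 mm3, then given test compound i.p. for 20 days; tumor volume followed by caliper every other day.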

[8] = tested on: OCI-Ly7 xenografts; assay: Mice xenotransplant study, OCI-Ly7; type: in vivo, SCID mice; settings: 75 mg per kg per day; 20 days
[9] = Toxicity in xenografted mice; type: in vivo, SCID mice; settings: 75 mg per kg per day, 10 days
In short: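 Xenografted SCID mice dosed i.p. at 75 mg/kg/day were weighed every other day. At euthanasia, blood was collected and tumors and other tissues were harvested, weighed and examined microscopically by pathologists.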

[10] = Mice toxicity studies; type: in vivo, Balb/c mice; settings: 50 or 75 mg per kg per day; 10 days
[11] = tested on: Bcl6-independent DLBCL cell lines; assay: Growth inhibition determination; type: cell-based, human; settings: read-out: GI50 (concentration that inhibited the growth of the cell lines by 50% compared to control); 48 h; group of four Bcl6-independent DLBCL cell lines
[12] = tested on: Farage, OCI-Ly7 and SU-DHL4 DLBCL xenografts; assay: Mice xenotransplant study, pooled; type: in vivo, SCID mice; settings: 75 mg per kg per day
In short: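 Male SCID mice, 6–8 weeks old, injected s.c. in the left flank with 10^7 low-passage DLBCL cells. At palpable size (about 75–100 mm3, 24–33 days), pairs were randomized to vehicle or 75 mg/kg/day test compound i.p. (reconstituted in sterile water) for 10 days, n = 5 per arm per line. Caliper volume was measured every other day as (smallest diameter² × largest)/2. Mice were euthanized when ≥2 of 10 tumors reached 20 mm. Tumors were weighed and TUNEL-scored as apoptotic/total cells. Survival ran from treatment start to death or tenfold volume rise, by Kaplan-Meier with Cox's F test.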

[13] = tested on: BCL6 mRNA; assay: mRNA decay determination; type: cell-based, human; settings: OCI-Ly7; versus vehicle-treated cells
In short: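 OCI-Ly7 cells pretreated 2 h with 0.5 μM test compound or control, then actinomycin D added for a time course. BCL6 mRNA quantified by QPCR against a standard curve, normalized to untreated cells; three independent experiments averaged to derive half-life.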

CC(C)NCCCn1c(Sc2cc3c(cc2I)OCO3)nc2c(N)ncnc21 [PU-H71]
cases among 21 DLBCLs with greater than 25% loss of viability [1]: 19 | Bcl6 protein abundance ([2]; 24 h, 0.1-1 μM, Farage, OCI-Ly7 and SU-DHL4): dose-dependent reduction | Bcl6 protein (immunoblot, antibodies N3 and C19) ([2]; OCI-Ly7, 0.5 μM, after 18 h): barely detectable | time for relative Bcl6 protein abundance to decrease from 100% to 50% [3]: 5 h | effect on xenograft growth [4]: no effect | PU-H71 concentration in tumor ([5]; 6 h): 42.1 µg/g | PU-H71 concentration in tumor ([5]; 12 h): 27.6 µg/g | PU-H71 concentration in tumor ([5]; 24 h): 12 µg/g | PU-H71 in serum ([5]; after the 6 h timepoint): undetectable | GI50 [6]: 1.39 µM | tumor volume [7]: ≤ 100 mm^3 | tumor volume in steady phase [8]: ~500 mm^3 | toxicity from behavioral, macroscopic or microscopic standpoints [9]: no evidence of toxicity | hematologic, renal or hepatic toxicity (blood counts, chemistry, liver function, thyroid hormone) [10]: no evidence of hematologic, renal or hepatic toxicity | macroscopic or microscopic toxicity [10]: no evidence of macroscopic or microscopic toxicity | GI50 [11]: 71 µM | DLBCL size and weight compared to control ([12]; 10 days): potently reduced | survival (tumor growth to critical mass as surrogate) v controls ([12]; n = 15, Cox's F test P < 0.0001): significantly prolonged | increase in Bcl6 mRNA decay rate [13]: 32%
